Activity calls are given as the source filed them. The rule behind the calls is not given here.

IC50, inhibition and Activity data for twelve compounds are collected here from ChEMBL document CHEMBL1149763, “Synthesis, in vitro antiproliferative activities, and Chk1 inhibitory properties of pyrrolo[3,4-a]carbazole-1,3-diones, pyrrolo[3,4-c]carbazole-1,3-diones, and 2-aminopyridazino[3,4-a]pyrrolo[3,4-c]carbazole-1,3,4,7-tetraone” (Eur J Med Chem, 2008).

Test [1] can be described thus: Antiproliferative activity against human […] cells microculture tetrazolium assay. Format: functional, cell-based. In outline: (§1)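 Cells grown in RPMI 1640 with 10% fetal calf serum, 2 mM L-glutamine, penicillin/streptomycin and 10 mM HEPES (pH 7.4). Continuous exposure to graded compound concentrations for four doubling times. MTT (5 mg/mL) added, 4 h at 37 °C, formazan dissolved in DMSO, optical density read. IC50 is the concentration halving optical density relative to untreated controls.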

The target in test [2] is T1, Serine/threonine-protein kinase Chk1 (Homo sapiens) (UniProt O14757).
T1 sequence (whole entry): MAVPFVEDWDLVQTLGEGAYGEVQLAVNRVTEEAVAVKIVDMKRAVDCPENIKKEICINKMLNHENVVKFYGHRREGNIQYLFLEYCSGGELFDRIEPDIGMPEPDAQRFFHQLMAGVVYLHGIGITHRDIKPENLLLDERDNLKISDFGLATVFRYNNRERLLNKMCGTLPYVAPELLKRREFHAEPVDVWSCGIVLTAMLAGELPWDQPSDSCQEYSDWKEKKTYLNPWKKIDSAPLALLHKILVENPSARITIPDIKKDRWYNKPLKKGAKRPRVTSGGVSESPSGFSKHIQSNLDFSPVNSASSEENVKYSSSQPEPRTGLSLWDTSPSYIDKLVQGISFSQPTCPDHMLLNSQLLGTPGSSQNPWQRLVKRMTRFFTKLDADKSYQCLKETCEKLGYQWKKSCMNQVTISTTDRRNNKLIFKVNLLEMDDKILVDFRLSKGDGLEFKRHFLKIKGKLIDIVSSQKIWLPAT
The test can be described thus: Inhibition of human Chk1 at 10 uM. The method, boiled down: (§2)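 Chk1, commercial or GST-Chk1 purified from baculovirus-infected Sf9 cell extracts. Percent inhibition measured at a single compound concentration; IC50 also determined.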

In test [3] the test system is HT-29. The test can be described thus: Antiproliferative activity against human HT29 cells microculture tetrazolium assay. Format: functional, cell-based. In outline: as §1
Test [4] deals with L1210. The test can be described thus: Antiproliferative activity against mouse L1210 cells by microculture tetrazolium assay. Format: functional, cell-based. In outline: as §1
For test [5], the target named is Proto-oncogene tyrosine-protein kinase Src (Homo sapiens) (UniProt P12931). The test can be described thus: Inhibition of Src kinase at 10 uM. In outline: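 Radiometric Src kinase assay. 20 min at 30 °C, stopped with 0.85% orthophosphoric acid, captured on phosphocellulose filter, washed with orthophosphoric acid, dried with acetone.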
The target in test [6] is T2, Serine/threonine-protein kinase Chk1 (Homo sapiens, UniProt O14757).
T2 sequence (O14757 whole entry): T1 sequence (whole entry)
The test can be described thus: Inhibition of human Chk1. In outline: as §2

Sequence of Proto-oncogene tyrosine-protein kinase Src (Homo sapiens) (P12931 2-536 limits assumed): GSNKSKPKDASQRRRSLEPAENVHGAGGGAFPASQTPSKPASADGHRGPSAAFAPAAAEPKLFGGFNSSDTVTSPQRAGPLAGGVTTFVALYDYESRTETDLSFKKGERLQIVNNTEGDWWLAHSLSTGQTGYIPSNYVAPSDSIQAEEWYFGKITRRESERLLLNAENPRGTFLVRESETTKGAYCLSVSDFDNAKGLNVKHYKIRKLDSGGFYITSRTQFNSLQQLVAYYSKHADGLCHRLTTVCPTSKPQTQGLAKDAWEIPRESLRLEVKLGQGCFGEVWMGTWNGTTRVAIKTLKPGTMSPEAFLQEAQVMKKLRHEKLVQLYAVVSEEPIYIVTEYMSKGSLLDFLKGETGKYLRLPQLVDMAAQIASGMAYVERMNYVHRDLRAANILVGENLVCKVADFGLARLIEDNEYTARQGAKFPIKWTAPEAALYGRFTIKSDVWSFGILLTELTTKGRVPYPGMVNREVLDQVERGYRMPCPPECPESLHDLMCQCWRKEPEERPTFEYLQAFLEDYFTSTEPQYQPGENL

Usually IC50 stands for the midpoint of a concentration-inhibition curve. Low readings indicate greater potency, high ones weaker potency. `O=C1NC(=O)c2c1c1[nH]cnc1c1[nH]c3ccccc3c21` [GRANULATIMIDE]: the IC50 in test [1] came to 6.1 µM.
As usually defined, the inhibition is the share of the control response that was lost under treatment. Regarding `O=C1NC(=O)C2C1c1[nH]c3ccccc3c1C1C(=O)OC(=O)C12` (stereo unspecified), in test [2], the inhibition came to 10.6%. The results for the IC50 in test [3] and in test [4] were 6.2 µM and 5.7 µM, respectively.
As for `CCOC(=O)c1cc2c(c3c1[nH]c1ccccc13)C(=O)N(CO)C2=O`, the inhibition in test [5] stood at 11.5%; in test [2], 72.4%. In addition, the IC50 in test [3] came out at 3.9 µM; in test [6], 0.21 µM; in test [4], 5.5 µM; in test [1], 2.9 µM.
The compound `O=C1NC(=O)c2c1c1c3ccccc3[nH]c1n1cncc21` [ISOGRANULATIMIDE] showed an IC50 in test [1] of 13 µM.
As to `O=c1[nH]c(=O)c2c1c1[nH]c3ccccc3c1c1c(=O)oc(=O)c21`, the outcome in test [2] was inactive. Further, the IC50 was 33 µM in test [3], 11.9 µM in test [4] and 10.7 µM in test [1].
With `CCOC(=O)c1c2c(c3[nH]c4ccccc4c3c1O)C(=O)N(CO)C2=O`, the result in test [2] was inactive. The IC50 was 31.7 µM in test [3], 10.6 µM in test [4] and 11.5 µM in test [1].
In the case of `CCOC(=O)c1cc2c(c3c1[nH]c1ccccc13)C(=O)NC2=O`, the inhibition in test [2] amounted to 71.7%. Besides, the half-maximal inhibitory concentration (IC50) in test [3] is 4 µM; in test [6] it was greater than 5 µM; in test [4], 5.8 µM; in test [1] it was 2.3 µM.
Compound `O=C1NC(=O)c2c1cc(O)c1c2[nH]c2ccccc21` came in with an inhibition in test [2] of 11%. Moreover, the half-maximal inhibitory concentration (IC50) in test [3] amounted to 46.7 µM; in test [4], 54.4 µM; in test [1], 34.4 µM.
In test [2], `O=C1NC(=O)c2c1c1c(c3c2[nH]c2ccccc23)C(=O)NC1` displayed an inhibition of 85.4%. Moreover, the IC50 in test [3] is 8.2 µM; in test [6] it was 0.05 µM; in test [4], 45.8 µM; in test [1] it was 10.2 µM.
In test [2], `CCOC(=O)c1cc2c(c3[nH]c4ccccc4c13)C(=O)NC2=O` had an inhibition of 45.3%. In addition, the figures for the IC50 in test [3], in test [4] and in test [1] were 6.4 µM, 4.9 µM and 3.8 µM, respectively.
As for `CCOC(=O)c1c2c(c3[nH]c4ccccc4c3c1O)C(=O)NC2=O`, the outcome in test [2] was inactive. In addition, the IC50 in test [3] stood at 84.9 µM; in test [4], 57.5 µM; in test [1] it was 33.6 µM.
`O=C1NC(=O)c2c1c1c(c3c2[nH]c2ccccc23)CNC1=O` returned an inhibition in test [2] of 71.7%. Moreover, the IC50 in test [3] is greater than 100 µM; in test [6], 0.37 µM; in test [4], 47 µM; in test [1], 58.9 µM.
